Test results taken from ChEMBL document CHEMBL3525900, “Pharmacokinetics, distribution, and metabolism of [14C]sunitinib in rats, monkeys, and humans” (Drug Metab Dispos, 2012).

Legend:
[1] = Cmax in female cynomolgus monkey plasma at 6 mg/kg, po administered as single dose by LC/MS/MS analysis; format: ADME, organism-based, Macaca fascicularis; set-up: dose 6 mg/kg, dosed compound name [14C]Sunitinib, route oral
Procedure, shortened: (§1)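 Cynomolgus monkeys were given a single oral gavage of [14C]sunitinib L-malate at 6 mg/kg (37 µCi/kg). Heparinized femoral-vein blood was taken at pre-dose and 0.5–336 h. […] Cmax was read directly from the raw concentration data.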

[2] = Drug excretion in urine of male Sprague-Dawley rat at 15 mg/kg, po administered as single dose by liquid scintillation counting; format: ADME, organism-based; set-up: dose 15 mg/kg, dosed compound name [14C]Sunitinib, route oral; details: in vivo
[3] = AUC (0 to infinity) in human plasma at 50 mg, po administered as single dose by LC/MS/MS analysis; format: ADME, organism-based; set-up: dose 50 mg, route oral, time infinity, dosed compound name [14C]Sunitinib
Procedure, shortened: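 Open-label phase I study in 8 subjects given one 50 mg oral dose of [14C]sunitinib (100 µCi). Plasma total radioactivity was counted by scintillation on triplicate 0.25 mL aliquots. Sunitinib was quantified by LC-MS-MS. Noncompartmental analysis: Cmax read directly, terminal t½ = ln(2)/slope of the log-concentration regression, AUC by linear trapezoidal rule to the last detectable concentration.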

[4] = AUC (0 to infinity) in male cynomolgus monkey plasma at 6 mg/kg, po administered as single dose by LC/MS/MS analysis; format: ADME, organism-based, Macaca fascicularis; set-up: time infinity, dose 6 mg/kg, dosed compound name [14C]Sunitinib, route oral
Procedure, shortened: (§2)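 Cynomolgus monkeys of both sexes received one oral gavage of [14C]sunitinib L-malate at 6 mg/kg (37 µCi/kg). Femoral-vein blood was taken into heparin from 0.5 to 336 h. Plasma was kept cold and protected from light, then stored at -80 °C. Total radioactivity was by scintillation counting and sunitinib by methanol-extraction LC-MS-MS. Cmax was from raw data, t½ from the log-linear terminal slope, AUC(0-∞) by linear trapezoidal rule.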

[5] = Drug excretion in feces of male Sprague-Dawley rat at 15 mg/kg, po administered as single dose by liquid scintillation counting; format: ADME, organism-based; set-up: dose 15 mg/kg, dosed compound name [14C]Sunitinib, route oral; details: in vivo
[6] = Cmax in male Sprague-Dawley rat plasma at 15 mg/kg, po administered as single dose by LC/MS/MS analysis; format: ADME, organism-based; set-up: dose 15 mg/kg, dosed compound name [14C]Sunitinib, route oral
Procedure, shortened: (§3)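 Single dose of [14C]sunitinib L-malate as free base, 50 µCi/kg. IV dose was 5 mg/kg by tail vein in 5 females. Oral dose was 15 mg/kg by gavage in 3 females and 3 males. Total radioactivity was by scintillation counting. […] Cmax was read from raw data, t½ by log-linear regression, AUC by linear trapezoidal rule.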

[7] = Drug excretion in feces of female Sprague-Dawley rat at 5 mg/kg, iv administered as single dose by liquid scintillation counting; format: ADME, organism-based; set-up: dose 5 mg/kg, dosed compound name [14C]Sunitinib, route intravenous; details: in vivo
[8] = Terminal half life in male cynomolgus monkey plasma at 6 mg/kg, po administered as single dose by LC/MS/MS analysis; format: ADME, organism-based, Macaca fascicularis; set-up: dose 6 mg/kg, dosed compound name [14C]Sunitinib, route oral; details: read-out: beta t1/2 (converted)
[9] = Terminal half life in female cynomolgus monkey plasma at 6 mg/kg, po administered as single dose by LC/MS/MS analysis; format: ADME, organism-based, Macaca fascicularis; set-up: dose 6 mg/kg, dosed compound name [14C]Sunitinib, route oral; details: read-out: beta t1/2 (converted)
[10] = Cmax in female Sprague-Dawley rat plasma at 5 mg/kg, iv administered as single dose by LC/MS/MS analysis; format: ADME, organism-based; set-up: dose 5 mg/kg, dosed compound name [14C]Sunitinib, route intravenous; procedure, shortened: as §3
[11] = Drug excretion in urine of female cynomolgus monkey at 6 mg/kg, po administered as single dose by liquid scintillation counting; format: ADME, organism-based, Macaca fascicularis; set-up: dose 6 mg/kg, dosed compound name [14C]Sunitinib, route oral; details: in vivo
[12] = Cmax in male cynomolgus monkey plasma at 6 mg/kg, po administered as single dose by LC/MS/MS analysis; format: ADME, organism-based, Macaca fascicularis; set-up: dose 6 mg/kg, dosed compound name [14C]Sunitinib, route oral; procedure, shortened: as §1
[13] = Cmax in female Sprague-Dawley rat plasma at 15 mg/kg, po administered as single dose by LC/MS/MS analysis; format: ADME, organism-based; set-up: dose 15 mg/kg, dosed compound name [14C]Sunitinib, route oral; procedure, shortened: as §3
[14] = AUC (0 to infinity) in female Sprague-Dawley rat plasma at 5 mg/kg, iv administered as single dose by LC/MS/MS analysis; format: ADME, organism-based; set-up: time infinity, dose 5 mg/kg, dosed compound name [14C]Sunitinib, route intravenous; procedure, shortened: as §3
[15] = Retention time of compound by LC/MS/MS analysis; format: physicochemical; set-up: dosed compound name [14C]Sunitinib
[16] = Clearance in female Sprague-Dawley rat plasma at 5 mg/kg, iv administered as single dose by LC/MS/MS analysis; format: ADME, organism-based; set-up: dose 5 mg/kg, dosed compound name [14C]Sunitinib, route intravenous
Procedure, shortened: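 Female rats (5) were given a single tail-vein bolus of [14C]sunitinib L-malate at 5 mg/kg free base (50 µCi/kg). […] Parameters were noncompartmental, with AUC by the linear trapezoidal rule.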

[17] = Tmax in female Sprague-Dawley rat plasma at 15 mg/kg, po administered as single dose by LC/MS/MS analysis; format: ADME, organism-based; set-up: dose 15 mg/kg, dosed compound name [14C]Sunitinib, route oral
[18] = Drug excretion in feces of male cynomolgus monkey at 6 mg/kg, po administered as single dose by liquid scintillation counting; format: ADME, organism-based, Macaca fascicularis; set-up: dose 6 mg/kg, dosed compound name [14C]Sunitinib, route oral; details: in vivo
[19] = Drug excretion in feces of female cynomolgus monkey at 6 mg/kg, po administered as single dose by liquid scintillation counting; format: ADME, organism-based, Macaca fascicularis; set-up: dose 6 mg/kg, dosed compound name [14C]Sunitinib, route oral; details: in vivo
[20] = AUC (0 to infinity) in female cynomolgus monkey plasma at 6 mg/kg, po administered as single dose by LC/MS/MS analysis; format: ADME, organism-based, Macaca fascicularis; set-up: time infinity, dose 6 mg/kg, dosed compound name [14C]Sunitinib, route oral; procedure, shortened: as §2
[21] = Drug excretion in urine of human at 50 mg, po administered as single dose by liquid scintillation counting; details: in vivo
[22] = Tmax in male Sprague-Dawley rat plasma at 15 mg/kg, po administered as single dose by LC/MS/MS analysis; format: ADME, organism-based; set-up: dose 15 mg/kg, dosed compound name [14C]Sunitinib, route oral
[23] = Drug excretion in feces of human at 50 mg, po administered as single dose by liquid scintillation counting; details: in vivo
[24] = Volume of distribution at steady state in female Sprague-Dawley rat plasma at 5 mg/kg, iv administered as single dose by LC/MS/MS analysis; format: ADME, organism-based; set-up: dose 5 mg/kg, dosed compound name [14C]Sunitinib, route intravenous; details: read-out: Vdss
[25] = Apparent terminal half life in female Sprague-Dawley rat plasma at 15 mg/kg, po administered as single dose by LC/MS/MS analysis; format: ADME, organism-based; set-up: dose 15 mg/kg, dosed compound name [14C]Sunitinib, route oral; details: read-out: t1/2 lambda z (converted); procedure, shortened: as §3
[26] = Tmax in male cynomolgus monkey plasma at 6 mg/kg, po administered as single dose by LC/MS/MS analysis; format: ADME, organism-based, Macaca fascicularis; set-up: dose 6 mg/kg, dosed compound name [14C]Sunitinib, route oral
[27] = Apparent oral clearance in human plasma at 50 mg, po administered as single dose by LC/MS/MS analysis; format: ADME, organism-based; set-up: dosed compound name [14C]Sunitinib
[28] = Cmax in human plasma at 50 mg, po administered as single dose by LC/MS/MS analysis; format: ADME, organism-based; set-up: dose 50 mg, route oral, dosed compound name [14C]Sunitinib
Procedure, shortened: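 This was an open-label, single-dose, single-centre phase I study in eight male subjects. Each received one oral 50 mg dose of [14C]sunitinib (100 µCi). Plasma sunitinib was measured by a validated LC-MS-MS method. Cmax was read directly from the raw concentration–time data.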

[29] = AUC (0 to infinity) in male Sprague-Dawley rat plasma at 15 mg/kg, po administered as single dose by LC/MS/MS analysis; format: ADME, organism-based; set-up: time infinity, dose 15 mg/kg, dosed compound name [14C]Sunitinib, route oral; procedure, shortened: as §3
[30] = Apparent terminal half life in male Sprague-Dawley rat plasma at 15 mg/kg, po administered as single dose by LC/MS/MS analysis; format: ADME, organism-based; set-up: dose 15 mg/kg, dosed compound name [14C]Sunitinib, route oral; details: read-out: t1/2 lambda z (converted); procedure, shortened: as §3
[31] = Terminal half life in human plasma at 50 mg, po administered as single dose by LC/MS/MS analysis; format: ADME, organism-based; set-up: dosed compound name [14C]Sunitinib; details: read-out: beta t1/2 (converted)
[32] = AUC (0 to infinity) in female Sprague-Dawley rat plasma at 15 mg/kg, po administered as single dose by LC/MS/MS analysis; format: ADME, organism-based; set-up: time infinity, dose 15 mg/kg, dosed compound name [14C]Sunitinib, route oral; procedure, shortened: as §3
[33] = Drug excretion in urine of male cynomolgus monkey at 6 mg/kg, po administered as single dose by liquid scintillation counting; format: ADME, organism-based, Macaca fascicularis; set-up: dose 6 mg/kg, dosed compound name [14C]Sunitinib, route oral; details: in vivo
[34] = Apparent terminal half life in female Sprague-Dawley rat plasma at 5 mg/kg, iv administered as single dose by LC/MS/MS analysis; format: ADME, organism-based; set-up: dose 5 mg/kg, dosed compound name [14C]Sunitinib, route intravenous; details: read-out: t1/2 lambda z (converted); procedure, shortened: as §3
[35] = Drug excretion in urine of female Sprague-Dawley rat at 15 mg/kg, po administered as single dose by liquid scintillation counting; format: ADME, organism-based; set-up: dose 15 mg/kg, dosed compound name [14C]Sunitinib, route oral; details: in vivo
[36] = Tmax in female cynomolgus monkey plasma at 6 mg/kg, po administered as single dose by LC/MS/MS analysis; format: ADME, organism-based, Macaca fascicularis; set-up: dose 6 mg/kg, dosed compound name [14C]Sunitinib, route oral
[37] = Tmax in human plasma at 50 mg, po administered as single dose by LC/MS/MS analysis; format: ADME, organism-based; set-up: dosed compound name [14C]Sunitinib
[38] = Drug excretion in feces of female Sprague-Dawley rat at 15 mg/kg, po administered as single dose by liquid scintillation counting; format: ADME, organism-based; set-up: dose 15 mg/kg, dosed compound name [14C]Sunitinib, route oral; details: in vivo
[39] = Drug excretion in urine of female Sprague-Dawley rat at 5 mg/kg, iv administered as single dose by liquid scintillation counting; format: ADME, organism-based; set-up: dose 5 mg/kg, dosed compound name [14C]Sunitinib, route intravenous; details: in vivo

- Cmax [1]: 83 ng/mL
- Compound recovery [2]: 0.5%
- AUC(0-inf) [3]: 1060 ng·h/mL
- AUC(0-inf) [4]: 1450 ng·h/mL
- Compound recovery [5]: 5.8%
- Cmax [6]: 963 ng/mL
- Compound recovery [7]: 22.6%
- half-life [8]: 18 h
- half-life [9]: 16 h
- Cmax [10]: 1820 ng/mL
- Compound recovery [11]: 0.2%
- Cmax [12]: 92 ng/mL
- Cmax [13]: 1250 ng/mL
- AUC(0-inf) [14]: 7200 ng·h/mL
- Retention_time [15]: 4 min
- clearance [16]: 13 mL/min/kg
- Tmax [17]: 4 h
- Compound recovery [18]: 8.8%
- Compound recovery [19]: 9.2%
- AUC(0-inf) [20]: 1100 ng·h/mL
- Compound recovery [21]: 6.4%
- Tmax [22]: 3 h
- Compound recovery [23]: 13.6%
- Vd [24]: 3.36 L/kg
- half-life [25]: 7.2 h
- Tmax [26]: 5 h
- CL/F [27]: 832 mL/min
- Cmax [28]: 24.4 ng/mL
- AUC(0-inf) [29]: 11800 ng·h/mL
- half-life [30]: 8 h
- half-life [31]: 50.9 h
- AUC(0-inf) [32]: 24000 ng·h/mL
- Compound recovery [33]: 0.2%
- half-life [34]: 7.4 h
- Compound recovery [35]: 0.6%
- Tmax [36]: 4 h
- Tmax [37]: 8 h
- Compound recovery [38]: 11.5%
- Compound recovery [39]: 0.3%
SMILES: CCN(CC)CCNC(=O)c1c(C)[nH]c(/C=C2\C(=O)Nc3ccc(F)cc32)c1C [SUNITINIB]
